Measurements as given in ChEMBL document CHEMBL4665698, “Triple-Negative Breast Cancer Cells Exhibit Differential Sensitivity to Cardenolides from Calotropis gigantea” (J Nat Prod, 2020).
Calls of active or inactive are those of the source. No cut-off for these calls is given here.

Legend:
HCC1806 = test: Cytotoxicity against human HCC1806 cells assessed as reduction in cell viability after 48 hrs by SRB assay; assay type: functional, cell-based; settings: HCC1806, 48 h
Outline: (§1)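 Cells exposed to compounds for 48 h; growth inhibition and cytotoxicity read by sulforhodamine B staining. Concentration-response curves fit by four-parameter non-linear regression; IC50 is the concentration giving 50% reduction in cell density versus DMSO vehicle. Cells grown at 37 °C, 5% CO2 (Hs578T in DMEM with 10% FBS and 50 µg/mL gentamicin).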

Hs-578T = test: Cytotoxicity against human Hs-578T cells assessed as reduction in cell viability after 48 hrs by SRB assay; assay type: functional, cell-based; outline: as §1
MDA-MB-231 [1] = test: Cytotoxicity against human MDA-MB-231 cells assessed as reduction in cell viability after 48 hrs by SRB assay; assay type: functional, cell-based; settings: MDA-MB-231, 48 h; outline: as §1
CAL-51 = test: Cytotoxicity against human CAL-51 cells assessed as reduction in cell viability after 48 hrs by SRB assay; assay type: functional, cell-based; settings: CAL-51, 48 h; outline: as §1
MDA-MB-468 = test: Cytotoxicity against human MDA-MB-468 cells assessed as reduction in cell viability after 48 hrs by SRB assay; assay type: functional, cell-based; settings: MDA-MB-468, 48 h; outline: as §1
HCC1937 = test: Cytotoxicity against human HCC1937 cells assessed as reduction in cell viability after 48 hrs by SRB assay; assay type: functional, cell-based; settings: HCC1937, 48 h; outline: as §1
SUM185PE = test: Cytotoxicity against human SUM185PE cells assessed as reduction in cell viability after 48 hrs by SRB assay; assay type: functional, cell-based
Outline: (§2)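 Cells grown at 37 °C in humidified 5% CO2 and exposed to compounds for 48 h. Antiproliferative and cytotoxic effects read by sulforhodamine B staining of cell density. Concentration-response curves fit by four-parameter non-linear regression. IC50 taken as the concentration giving 50% reduction in cell density relative to DMSO vehicle.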

BT-549 [2] = test: Cytotoxicity against human BT-549 cells assessed as reduction in cell viability after 48 hrs by SRB assay; assay type: functional, cell-based; settings: BT-549, 48 h; outline: as §1
MDA-MB-453 = test: Cytotoxicity against human MDA-MB-453 cells assessed as reduction in cell viability after 48 hrs by SRB assay; assay type: functional, cell-based; settings: MDA-MB-453, 48 h; outline: as §2
HCC70 = test: Cytotoxicity against human HCC70 cells assessed as reduction in cell viability after 48 hrs by SRB assay; assay type: functional, cell-based; settings: HCC70, 48 h; outline: as §1
[3] = Inhibition of porcine cerebral cortex Na+/K+-ATPase after 15 mins by ADP-Glo reagent based assay; set-up: species or system Sus scrofa
[4] = Selectivity index, ratio of IC50 for human MDA-MB-231 cells to IC50 for human BT-549 cells; assay type: functional
MDA-MB-231 [5] = test: Induction of intracellular Ca2+ concentration in human MDA-MB-231 cells at 150 nM after 2 hrs by Cal520-AM dye-based fluorescence assay; assay type: functional, cell-based
Outline: (§3)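 BT-549 and MDA-MB-231 cells in 96-well optical plates at 60–80% confluency, loaded with 2.5 µM Cal-520 AM and 0.2% Pluronic F-127 for 30 min at 37 °C. Same field imaged at 4× at T0 and 2 h after 150 nM compound. Per-cell corrected total fluorescence normalized to T0; two-way ANOVA with Bonferroni test, n = 291–531 cells.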

[6] = Induction of intracellular Ca2+ concentration in human BT-549 cells at 150 nM after 2 hrs by Cal520-AM dye-based fluorescence assay relative to control; assay type: functional; outline: as §3
BT-549 [7] = test: Induction of intracellular Ca2+ concentration in human BT-549 cells at 150 to 500 nM after 3 hrs by Cal520-AM dye-based fluorescence assay; assay type: functional, cell-based; settings: dose nM 150-500, time 3.0 hrs
Outline: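 BT-549 cells on coverslips at 60–80% confluency, loaded with 2.5 µM Cal-520 AM plus 0.2% Pluronic F-127 for 30 min at 37 °C, then washed. Imaged at 20× at T0 and 3 h after 150 or 500 nM compound, multiple fields. Per-cell corrected total fluorescence normalized to T0, versus DMSO; two-way ANOVA with Dunnett's test, n = 102–242 cells.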

SMILES | IC50 (HCC1806) [nM] | IC50 (Hs-578T) [nM] | IC50 (MDA-MB-231 [1]) [nM] | IC50 (CAL-51) [nM] | IC50 (MDA-MB-468) [nM] | IC50 (HCC1937) [nM] | IC50 (SUM185PE) [nM] | IC50 (BT-549 [2]) [nM] | IC50 (MDA-MB-453) [nM] | IC50 (HCC70) [nM] | EC50 [3] [nM] | Ratio IC50 [4] | Activity (MDA-MB-231 [5]) | fold change (FC) [6] | Activity (BT-549 [7])
C[C@H]1O[C@@H](O[C@H]2[C@@H](O)C[C@H](O[C@H]3[C@@H](O)C[C@H](O[C@H]4CC[C@@]5(C)[C@H](CC[C@@H]6[C@@H]5C[C@@H](O)[C@]5(C)[C@@H](C7=CC(=O)OC7)CC[C@]65O)C4)O[C@@H]3C)O[C@@H]2C)C[C@H](O)[C@@H]1O [DIGOXIN] | 280 | 69 | 480 | 130 | 230 | 550 | 280 | 51 | 230 | 640 | – | – | – | – | –
C[C@@H]1C[C@@]2(N=CCS2)[C@]2(O)O[C@@H]3C[C@@]4(C=O)[C@@H](CC[C@@H]5[C@@H]4CC[C@]4(C)[C@@H](C6=CC(=O)OC6)CC[C@]54O)C[C@H]3O[C@@H]2O1 [USCHARIN] | – | 34 | 102 | – | – | – | – | 14.6 | – | – | 910 | 7 | – | – | –
C[C@]12CC[C@H](O[C@@H]3O[C@H](CO)[C@@H](O)[C@H](O)[C@H]3O)C[C@@H]1CC[C@@H]1[C@@H]2CC[C@]2(C)[C@@H](C3=CC(=O)OC3)CC[C@]12O [DESGLUCOUZARIN] | – | 1570 | 10000 | – | – | – | – | 1800 | – | – | 1100 | 6 | – | – | –
C[C@H]1O[C@@H](O[C@H]2CC[C@@]3(CO)[C@@H](CC[C@@H]4[C@@H]3CC[C@]3(C)[C@@H](C5=CC(=O)OC5)CC[C@]43O)C2)[C@H](O)[C@H](O)[C@@H]1O | – | 380 | 1250 | – | – | – | – | 121 | – | – | 500 | 10 | – | – | –
C[C@H]1O[C@H]2O[C@@H]3C[C@@H]4CC[C@@H]5[C@H](CC[C@]6(C)[C@@H](C7=CC(=O)OC7)CC[C@]56O)[C@@]4(C=O)C[C@H]3O[C@@]2(O)[C@H](O)[C@@H]1O | – | 120 | 630 | – | – | – | – | 49 | – | – | 300 | 13 | – | – | –
C[C@H]1O[C@@H](O[C@H]2CC[C@@]3(CO)[C@@H](CC[C@@H]4[C@@H]3CC[C@]3(C)[C@@H](C5=CC(=O)OC5)CC[C@]43O)C2)[C@H](O)[C@H](O)[C@@H]1O[C@@H]1O[C@H](CO)[C@@H](O)[C@H](O)[C@H]1O | – | 300 | 980 | – | – | – | – | 70 | – | – | 600 | 14 | – | – | –
C[C@]12CC[C@H](O)C[C@@H]1CC[C@@H]1[C@@H]2CC[C@]2(C)[C@@H](C3=CC(=O)OC3)CC[C@]12O | – | 3600 | > 30000 | – | – | – | – | 3900 | – | – | 2100 | >8 | – | – | –
C[C@]12CC[C@H]3[C@@H](CC[C@H]4C[C@@H](O)CC[C@@]43CO)[C@@]1(O)CC[C@@H]2C1=CC(=O)OC1 [COROGLAUCIGENIN] | – | 1800 | 20000 | – | – | – | – | 2300 | – | – | 1100 | 9 | – | – | –
C[C@@H]1C[C@H](O)[C@]2(O)O[C@@H]3C[C@@]4(C=O)[C@@H](CC[C@@H]5[C@@H]4CC[C@]4(C)[C@@H](C6=CC(=O)OC6)CC[C@]54O)C[C@H]3O[C@@H]2O1 [CALOTROPIN] | – | 60 | 440 | – | – | – | – | 30 | – | – | 360 | 15 | Active | 2 | Active
C[C@H]1O[C@@H](O[C@@H]2C[C@@H]3CC[C@@H]4[C@H](CC[C@]5(C)[C@@H](C6=CC(=O)OC6)CC[C@]45O)[C@@]3(C=O)C[C@H]2O)[C@H](O)[C@H](O)[C@@H]1O | – | 3900 | 10000 | – | – | – | – | 1400 | – | – | 2500 | 7 | – | – | –
